From ChEMBL document CHEMBL1138118, “Synthesis and anti-HSV-1 activity of quinolonic acyclovir analogues” (Bioorg Med Chem Lett, 2006)

Tests used:
Human alphaherpesvirus 1 [1] = test: Antiviral activity against HSV1 at 50 uM; assay type: functional; conditions: Human alphaherpesvirus 1, ACR-29
Method in brief: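 Vero cells (DMEM, 2% heat-inactivated FBS, 8% calf serum) were infected with HSV-1 strain ACR-29 at 1 PFU/cell for 2 h at 37 °C. The inoculum was then replaced with medium containing compound at 50 µM. After 3 days at 37 °C in 5% CO₂, supernatant titre (TCID50/mL) was measured by endpoint dilution (Reed–Muench) against untreated controls. Means of triplicates.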

Human alphaherpesvirus 1 [2] = test: Antiviral activity against HSV1 in vero cells; assay type: functional, organism-based; conditions: Human alphaherpesvirus 1, Vero
Method in brief: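 Yield reduction: confluent Vero cells were infected with HSV-1 ACR-29 at moi 1 pfu/cell for 1 h at 37 °C, washed, then given medium with varying compound concentrations. At 20 h they were freeze-thawed three times and spun at 400g for 10 min at 4 °C. Titre was read by plaque assay under 1% methylcellulose for 72 h with crystal violet stain. EC50 is the concentration inhibiting virus yield by 50%.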

Vero [3] = test: Cytotoxicity against Vero cells by MTT assay; assay type: functional; conditions: Chlorocebus sabaeus
Method in brief: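 Uninfected Vero monolayers were exposed to a range of compound concentrations for 72 h at 37 °C. MTT ([…]) was then added for 4 h at 37 °C, followed by 10% SDS/0.01 N HCl overnight. Absorbance was read at 540 nm against a 690 nm reference. CC50 is the concentration reducing host-cell viability by 50%.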

Vero [4] = test: Selectivity index (CC50/EC50) in Vero cells; assay type: functional
Method in brief: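 Ratio of CC50 (uninfected Vero, 72 h exposure) to EC50 (HSV-1 ACR-29 virus-yield inhibition in Vero); the two were determined in parallel.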

Human alphaherpesvirus 1 [5] = test: Antiviral activity against HSV1 at 10 uM; assay type: functional; conditions: Human alphaherpesvirus 1, ACR-29
Method in brief: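 Vero cells (DMEM with 2% heat-inactivated FBS plus 8% calf serum) infected with HSV-1 strain ACR-29 at 1 PFU/cell for 2 h at 37 °C. The inoculum was replaced with medium containing compound at 10 µM; untreated infected controls got medium only. After 3 days at 37 °C in 5% CO2, supernatant titre was read by endpoint dilution (TCID50/mL, Reed-Muench). Values are means of triplicates.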

Structure (SMILES)	inhibition at 50 µM (Human alphaherpesvirus 1 [1]) [%]	EC50 (Human alphaherpesvirus 1 [2]) [µM]	CC50 (Vero [3]) [µM]	Selectivity index (Vero [4])	inhibition at 10 µM (Human alphaherpesvirus 1 [5]) [%]
CCOC(=O)c1cn(COCCO)c2cc(F)ccc2c1=O	65	–	–	–	–
CCOC(=O)c1cn(COCCO)c2ccc(Cl)cc2c1=O	97	0.8	1250	1562	–
O=C(O)c1cn(COCCO)c2ccc(Br)cc2c1=O	58	–	–	–	–
O=C(O)c1cn(COCCO)c2ccc([N+](=O)[O-])cc2c1=O	70	–	–	–	–
O=C(O)c1cn(COCCO)c2cc([N+](=O)[O-])ccc2c1=O	77	–	–	–	–
CCOC(=O)c1cn(COCCO)c2ccc(F)cc2c1=O	97	2.3	> 500	>217	–
CCOC(=O)c1cn(COCCO)c2ccc(Br)cc2c1=O	84	–	–	–	–
O=C(O)c1cn(COCCO)c2ccc(Cl)cc2c1=O	98	1.1	1400	1273	–
CCOC(=O)c1cn(COCCO)c2cc([N+](=O)[O-])ccc2c1=O	77	–	–	–	–
CCOC(=O)c1cn(COCCO)c2ccc([N+](=O)[O-])cc2c1=O	95	1.5	960	640	–
Cc1ccc2c(=O)c(C(=O)O)cn(COCCO)c2c1	79	–	–	–	–
CCOC(=O)c1cn(COCCO)c2cc(Cl)ccc2c1=O	99	0.87	1200	1375	–
CCOC(=O)c1cn(COCCO)c2cc(C)ccc2c1=O	77	–	–	–	–
CCOC(=O)c1cn(COCCO)c2ccc(C)cc2c1=O	82	–	–	–	–
Nc1nc2c(ncn2COCCO)c(=O)[nH]1 [ACYCLOVIR]	–	1.09	960	880	96
COc1ccc2c(c1)c(=O)c(C(=O)O)cn2COCCO	89	–	–	–	–
O=C(O)c1cn(COCCO)c2cc(F)ccc2c1=O	97	1.4	> 500	>357	–
COc1ccc2c(=O)c(C(=O)O)cn(COCCO)c2c1	79	–	–	–	–
O=C(O)c1cn(COCCO)c2cc(Cl)ccc2c1=O	96	0.7	1200	1714	–
O=C(O)c1cn(COCCO)c2ccc(F)cc2c1=O	70	–	–	–	–
Cc1ccc2c(c1)c(=O)c(C(=O)O)cn2COCCO	93	2.2	> 500	>227	–
CCOC(=O)c1cn(COCCO)c2cc(OC)ccc2c1=O	89	–	–	–	–
CCOC(=O)c1cn(COCCO)c2ccc(OC)cc2c1=O	99	3.2	> 500	>156	–
